Where a SMILES comes first, the peptide text is derived from it.
What was measured:
D(2) dopamine receptor [1] = biological target: T1, D(2) dopamine receptor (Bos taurus, UniProt P20288); test: Inhibitory constant of compound in absence of Gpp(NH)p (Pretreated with 100 nM) calculated for the high affinity components of the [3H]spiroperidol binding to Dopamine receptor D2
Outline: (§1)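 Bovine striatal membranes (150-200 µg protein) were incubated with 0.2 nM [3H]spiroperidol and varying N-propylnorapomorphine, with or without 100 µM Gpp(NH)p and 100 nM peptidomimetic, plus 50 nM ketanserin, for 1 h at 22 °C, then GF/B filtered. Nonspecific binding was set with 1.0 µM (+)-butaclamol. A two-site fit gave high/low-affinity fractions; Ki values came via Cheng-Prusoff. Mean ± SEM of 3-4 experiments.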

D(2) dopamine receptor [2] = biological target: T1, D(2) dopamine receptor; test: Inhibitory constant of compound in absence of Gpp(NH)p calculated for the low affinity components of the [3H]spiroperidol binding to Dopamine receptor D2; outline: as §1
D(2) dopamine receptor [3] = biological target: T1, D(2) dopamine receptor; test: Inhibitory constant of compound in presence of Gpp(NH)p calculated for the high affinity components of the [3H]spiroperidol binding to Dopamine receptor D2; outline: as §1
D(2) dopamine receptor [4] = biological target: T1, D(2) dopamine receptor; test: Inhibitory constant of compound in absence of Gpp(NH)p calculated for the high affinity components of the [3H]spiroperidol binding to Dopamine receptor D2; outline: as §1
D(2) dopamine receptor [5] = biological target: T1, D(2) dopamine receptor; test: Inhibitory constant of compound in presence of Gpp(NH)p (Pre treated with 100 nM) calculated for the high affinity components of the [3H]spiroperidol binding to Dopamine receptor D2; outline: as §1
D(2) dopamine receptor [6] = biological target: T1, D(2) dopamine receptor; test: Inhibitory constant of compound in presence of Gpp(NH)p calculated for the low affinity components of the [3H]spiroperidol binding to Dopamine receptor D2; outline: as §1
D(2) dopamine receptor [7] = biological target: T1, D(2) dopamine receptor; test: Inhibitory constant of compound in presence of Gpp(NH)p (Pre treated with 100 nM) calculated for the low affinity components of the [3H]spiroperidol binding to Dopamine receptor D2; outline: as §1
D(2) dopamine receptor [8] = biological target: T1, D(2) dopamine receptor; test: Inhibitory constant of compound in absence of Gpp(NH)p (Pre treated with 100 nM) calculated for the high affinity components of the [3H]spiroperidol binding to Dopamine receptor D2; outline: as §1
D(2) dopamine receptor [9] = biological target: T1, D(2) dopamine receptor; test: Inhibitory constant of compound in presence of Gpp(NH)p (Pre treated with 1 nM) calculated for the high affinity components of the [3H]spiroperidol binding to Dopamine receptor D2
D(2) dopamine receptor [10] = biological target: T1, D(2) dopamine receptor; test: Inhibitory constant of compound in absence of Gpp(NH)p (Pre treated with 1 nM) calculated for the high affinity components of the [3H]spiroperidol binding to Dopamine receptor D2
D(2) dopamine receptor [11] = biological target: T1, D(2) dopamine receptor; test: Inhibitory constant of compound in absence of Gpp(NH)p (Pre treated with 1 uM) calculated for the high affinity components of the [3H]spiroperidol binding to Dopamine receptor D2
D(2) dopamine receptor [12] = biological target: T1, D(2) dopamine receptor; test: Inhibitory constant of compound in presence of Gpp(NH)p (Pre treated with 1 uM) calculated for the high affinity components of the [3H]spiroperidol binding to Dopamine receptor D2
D(2) dopamine receptor [13] = biological target: T1, D(2) dopamine receptor; test: Percentage of receptor in the high affinity form for the compound to Dopamine receptor D2 in absence of Gpp(NH)p (pre treated with 1 uM)

T1 sequence (P20288 whole entry): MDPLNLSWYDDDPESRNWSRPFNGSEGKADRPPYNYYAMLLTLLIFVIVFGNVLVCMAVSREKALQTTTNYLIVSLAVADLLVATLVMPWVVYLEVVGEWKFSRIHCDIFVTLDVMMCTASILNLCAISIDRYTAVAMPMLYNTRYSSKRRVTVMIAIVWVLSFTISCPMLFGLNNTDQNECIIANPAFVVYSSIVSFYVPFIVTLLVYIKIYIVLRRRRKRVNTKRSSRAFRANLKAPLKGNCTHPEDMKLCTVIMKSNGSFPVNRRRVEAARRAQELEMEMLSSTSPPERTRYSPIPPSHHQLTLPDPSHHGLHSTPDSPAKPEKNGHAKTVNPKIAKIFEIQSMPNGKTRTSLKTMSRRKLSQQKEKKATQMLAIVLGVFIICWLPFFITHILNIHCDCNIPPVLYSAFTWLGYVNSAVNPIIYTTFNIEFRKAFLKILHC

For CC(C)C[C@@H](C(=O)NCC(N)=O)N1CC(=O)N2CCC[C@H]2C1=O [(S)-2-((S)-1,4-Dioxo-hexahydro-pyrrolo[1,2-a]pyrazin-2-yl)-4-methyl-pentanoic acid carbamoylmethyl-amide], the Ki (D(2) dopamine receptor [1]) was 68 pM, the Ki (D(2) dopamine receptor [2]) was 120000 pM and the Ki (D(2) dopamine receptor [3]) was 120 pM. The Ki (D(2) dopamine receptor [4]) was 80 pM, the Ki (D(2) dopamine receptor [5]) was 80 pM and the Ki (D(2) dopamine receptor [6]) was 172000 pM. For the same compound, the Ki (D(2) dopamine receptor [7]) was 104000 pM.
For NC(=O)[C@H]1CS[C@@H]2CC(N3CC(=O)N4CCC[C@H]4C3=O)C(=O)N12 (stereo partly drawn) [(3S,7aR)-6-((2R,8aS)-1,4-Dioxo-hexahydro-pyrrolo[1,2-a]pyrazin-2-yl)-5-oxo-hexahydro-pyrrolo[2,1-b]thiazole-3-carboxylic acid amide], the Ki (D(2) dopamine receptor [2]) was 171000 pM, the Ki (D(2) dopamine receptor [3]) was 140 pM and the Ki (D(2) dopamine receptor [4]) was 98 pM. The Ki (D(2) dopamine receptor [8]) was 66 pM, the Ki (D(2) dopamine receptor [5]) was 67 pM and the Ki (D(2) dopamine receptor [6]) was 183000 pM. It also gave a Ki (D(2) dopamine receptor [7]) of 106000 pM.
NC(=O)CN1CCC(N2CC(=O)N3CCC[C@H]3C2=O)C1=O (stereo partly drawn) [2-[3-((2R,8aS)-1,4-Dioxo-hexahydro-pyrrolo[1,2-a]pyrazin-2-yl)-2-oxo-pyrrolidin-1-yl]-acetamide] gave a Ki (D(2) dopamine receptor [2]) of 69000 pM, a Ki (D(2) dopamine receptor [3]) of 190 pM and a Ki (D(2) dopamine receptor [4]) of 80 pM. It also gave a Ki (D(2) dopamine receptor [9]) of 50 pM, a Ki (D(2) dopamine receptor [6]) of 50000 pM and a Ki (D(2) dopamine receptor [10]) of 20 pM.
With CC(C)C[C@H](NC(=O)[C@@H]1CCCN1)C(=O)NCC(N)=O [L-pro-L-leu-gly-NH2] (H-Pro-Leu-Gly-NH2) the Ki (D(2) dopamine receptor [2]) was 73000 pM, the Ki (D(2) dopamine receptor [11]) was 40 pM and the Ki (D(2) dopamine receptor [12]) was 60 pM. The Ki (D(2) dopamine receptor [3]) was 130 pM, the Ki (D(2) dopamine receptor [4]) was 90 pM and the percent high-affinity form (D(2) dopamine receptor [13]) was 61 nM. It also gave a Ki (D(2) dopamine receptor [6]) of 60000 pM.

— BindingDB's records for doi:10.1021/jm970328b (University of Minnesota, 1997)
